Data set [1] concerns the target T1, Acetyl-CoA carboxylase 2 (Homo sapiens, UniProt O00763). The data set can be described thus: Inhibition of recombinant human N-terminal His6-tagged ACC2 expressed in baculovirus infected Sf9 insect cells at 10 uM using acetyl-CoA as substrate preincubated for 60 mins followed by substrate addition and measured after 30 mins Rapidfire-Mass spectrometry relative to control. As to conditions: time 90.0 min.
Target sequence in this assay (O00763 whole entry, looked up): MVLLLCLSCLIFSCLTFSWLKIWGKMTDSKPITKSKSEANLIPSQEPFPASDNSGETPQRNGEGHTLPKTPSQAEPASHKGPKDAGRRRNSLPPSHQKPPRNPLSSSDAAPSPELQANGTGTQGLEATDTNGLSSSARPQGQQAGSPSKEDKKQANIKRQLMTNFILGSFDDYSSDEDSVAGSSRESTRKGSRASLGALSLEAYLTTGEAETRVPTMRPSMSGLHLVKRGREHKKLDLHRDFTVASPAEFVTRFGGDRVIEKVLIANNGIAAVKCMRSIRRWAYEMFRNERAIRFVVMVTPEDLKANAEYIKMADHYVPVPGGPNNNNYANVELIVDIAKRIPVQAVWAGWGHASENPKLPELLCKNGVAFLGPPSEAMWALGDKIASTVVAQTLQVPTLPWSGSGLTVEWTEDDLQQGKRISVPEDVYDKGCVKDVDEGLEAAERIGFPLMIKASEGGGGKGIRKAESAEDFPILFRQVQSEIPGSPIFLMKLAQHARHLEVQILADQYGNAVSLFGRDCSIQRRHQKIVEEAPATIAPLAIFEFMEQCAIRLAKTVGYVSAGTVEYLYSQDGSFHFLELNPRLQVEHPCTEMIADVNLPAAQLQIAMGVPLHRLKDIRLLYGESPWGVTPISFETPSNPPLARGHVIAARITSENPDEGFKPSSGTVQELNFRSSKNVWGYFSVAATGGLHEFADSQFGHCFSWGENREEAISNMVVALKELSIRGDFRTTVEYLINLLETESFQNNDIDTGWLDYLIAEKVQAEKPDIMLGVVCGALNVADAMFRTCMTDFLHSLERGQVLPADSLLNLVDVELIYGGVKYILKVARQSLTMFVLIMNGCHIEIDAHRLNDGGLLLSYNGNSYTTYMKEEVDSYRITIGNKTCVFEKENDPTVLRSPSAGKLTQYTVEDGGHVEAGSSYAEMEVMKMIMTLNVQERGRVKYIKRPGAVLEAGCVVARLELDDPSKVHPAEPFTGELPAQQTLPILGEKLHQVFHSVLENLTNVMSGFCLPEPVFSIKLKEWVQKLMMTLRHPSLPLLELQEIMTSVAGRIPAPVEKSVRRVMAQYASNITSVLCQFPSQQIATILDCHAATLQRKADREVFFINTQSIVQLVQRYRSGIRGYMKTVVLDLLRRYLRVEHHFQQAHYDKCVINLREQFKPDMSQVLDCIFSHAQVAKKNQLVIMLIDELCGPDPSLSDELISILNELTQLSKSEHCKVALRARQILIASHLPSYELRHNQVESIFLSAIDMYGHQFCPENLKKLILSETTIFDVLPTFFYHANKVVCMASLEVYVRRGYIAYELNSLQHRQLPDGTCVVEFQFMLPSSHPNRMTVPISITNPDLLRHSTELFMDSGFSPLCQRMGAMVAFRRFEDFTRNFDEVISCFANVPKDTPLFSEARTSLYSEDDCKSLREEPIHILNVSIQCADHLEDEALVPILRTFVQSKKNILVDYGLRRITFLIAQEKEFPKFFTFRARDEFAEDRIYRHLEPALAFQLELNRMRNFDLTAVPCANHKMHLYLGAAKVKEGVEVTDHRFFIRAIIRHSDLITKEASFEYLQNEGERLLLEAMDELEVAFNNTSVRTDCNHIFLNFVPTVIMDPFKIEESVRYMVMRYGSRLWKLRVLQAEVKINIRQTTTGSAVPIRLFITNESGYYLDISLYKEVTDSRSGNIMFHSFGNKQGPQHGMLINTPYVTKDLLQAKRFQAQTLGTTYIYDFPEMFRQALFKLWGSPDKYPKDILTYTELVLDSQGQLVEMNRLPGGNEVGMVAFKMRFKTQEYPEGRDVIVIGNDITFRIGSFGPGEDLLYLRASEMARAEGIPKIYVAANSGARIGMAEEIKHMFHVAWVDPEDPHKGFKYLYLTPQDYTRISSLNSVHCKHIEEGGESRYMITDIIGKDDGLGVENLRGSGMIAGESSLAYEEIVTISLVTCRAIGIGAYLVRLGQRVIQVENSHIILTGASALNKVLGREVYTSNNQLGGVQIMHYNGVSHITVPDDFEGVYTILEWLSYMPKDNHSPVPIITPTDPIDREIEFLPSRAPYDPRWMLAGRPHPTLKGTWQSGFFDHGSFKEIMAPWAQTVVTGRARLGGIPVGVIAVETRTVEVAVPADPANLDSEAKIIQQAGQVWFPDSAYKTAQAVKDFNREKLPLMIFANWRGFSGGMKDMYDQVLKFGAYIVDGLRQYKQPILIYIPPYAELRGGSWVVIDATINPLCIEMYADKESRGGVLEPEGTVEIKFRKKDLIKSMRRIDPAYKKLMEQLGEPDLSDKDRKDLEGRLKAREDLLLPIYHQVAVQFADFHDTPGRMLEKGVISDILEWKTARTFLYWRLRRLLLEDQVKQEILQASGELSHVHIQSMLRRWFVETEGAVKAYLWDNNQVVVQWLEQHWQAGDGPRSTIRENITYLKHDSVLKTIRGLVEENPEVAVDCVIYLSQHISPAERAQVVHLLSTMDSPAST

Data set [2] has as its target T2, Acetyl-CoA carboxylase 1 (Homo sapiens, UniProt Q13085). In words: Inhibition of recombinant human N-terminal His6-tagged ACC1 expressed in baculovirus infected Sf9 insect cells at 10 uM using acetyl-CoA as substrate preincubated for 60 mins followed by substrate addition and measured after 30 mins Rapidfire-Mass spectrometry relative to control. As to conditions: time 90.0 min.

For data set [3], the target named is T2, Acetyl-CoA carboxylase 1. The data set can be described thus: Inhibition of recombinant human N-terminal His6-tagged ACC1 expressed in baculovirus infected Sf9 insect cells using acetyl-CoA as substrate preincubated for 60 mins followed by substrate addition and measured after 30 mins Rapidfire-Mass spectrometry. A digest of the protocol:
(§1)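 Human ACC1 or ACC2 from baculovirus-infected SF-9 cells (27 °C, 3 days), purified and dialyzed. Compound in DMSO diluted in 50 mM HEPES pH 7.5, 10 mM MgCl₂, 10 mM tripotassium citrate, 2 mM DTT, 0.001% fatty acid-free BSA. Enzyme and compound preincubated 60 min at room temperature. Substrate added: 50 mM KHCO₃, ATP, acetyl-CoA. Reaction ran 30 min at room temperature.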

Data set [4] concerns the target T1, Acetyl-CoA carboxylase 2. The data set can be described thus: Inhibition of recombinant human N-terminal His6-tagged ACC2 expressed in baculovirus infected Sf9 insect cells using acetyl-CoA as substrate preincubated for 60 mins followed by substrate addition and measured after 30 mins Rapidfire-Mass spectrometry. A digest of the protocol:
as §1
Target sequence in this assay (O00763 whole entry): as the sequence (O00763 whole entry, looked up) above

A short description of data set [5]: Inhibition of fatty acid synthesis in human HCT-116 cells assessed as reduction in [14C] acetic acid uptake preincubated for 60 mins followed by [14C]acetic acid addition and measured after 2 hrs by topcount scintillation counting method. It counts as functional, cell-based. A digest of the protocol: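 HCT-116 cells, 50,000/well, cultured overnight in RPMI with 10% FBS and penicillin/streptomycin at 37 °C, 5% CO₂. Compound added in RPMI with 0.1% fatty acid-free BSA for 60 min. Then 0.1 μCi/well [¹⁴C]acetic acid for 2 h at 37 °C. Cells washed with PBS and radioactivity counted. DMSO wells set as 0%; 100 nM reference inhibitor as 100%. IC50 is the mean of duplicates with 95% CI.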

Data set [6] in a line: Solubility of compound in pH 6.8 buffer. It counts as physicochemical. A digest of the protocol: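 Solubility measured at pH 6.8.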
Another data set addresses T3, Cytochrome P450 2C8 (Homo sapiens, UniProt P10632).
T3 sequence (P10632 whole entry): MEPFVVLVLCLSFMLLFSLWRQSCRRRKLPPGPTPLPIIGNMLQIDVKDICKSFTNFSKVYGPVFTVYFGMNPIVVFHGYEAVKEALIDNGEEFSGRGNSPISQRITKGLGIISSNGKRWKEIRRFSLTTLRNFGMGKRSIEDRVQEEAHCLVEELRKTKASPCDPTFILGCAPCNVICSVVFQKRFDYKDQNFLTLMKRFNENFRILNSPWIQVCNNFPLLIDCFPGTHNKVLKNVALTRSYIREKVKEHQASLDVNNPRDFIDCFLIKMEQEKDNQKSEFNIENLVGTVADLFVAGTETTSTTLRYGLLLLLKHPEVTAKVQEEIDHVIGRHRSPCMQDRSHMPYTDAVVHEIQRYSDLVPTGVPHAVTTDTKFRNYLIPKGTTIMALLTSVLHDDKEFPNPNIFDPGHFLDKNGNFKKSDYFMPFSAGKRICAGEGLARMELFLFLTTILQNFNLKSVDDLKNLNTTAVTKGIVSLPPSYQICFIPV
The data set can be described thus: Inhibition of CYP2C8 (unknown origin) relative to control. Type of data set: ADME.

The nature of data set [7]: Permeability of compound at pH 5 by PAMPA. Type of data set: ADME. As to conditions: read-out: permeability. Background: In PAMPA a lipid-coated filter parts donor from acceptor wells.
The nature of data set [8]: Solubility of compound in pH 1.2 buffer. Type of data set: physicochemical.
Data set [9] can be described thus: Permeability of compound at pH 7.4 by PAMPA. Type of data set: ADME. As to conditions: read-out: permeability.
Data set [10] in a line: Metabolic stability in human liver microsomes. Conditions: read-out: Stabilty. Type of data set: ADME, Microsome.
In a further data set the target is Cytochrome P450 2C9 (Homo sapiens, UniProt P11712). The data set can be described thus: Inhibition of CYP2C9 (unknown origin) relative to control. Type of data set: ADME.
The nature of data set [11]: Lipophilicity, log D of compound. Type of data set: physicochemical. Conditions: octanol/water.
The nature of data set [12]: AUC (0 to 8 hrs) in ICR mouse at 0.1 mg/kg, iv or 1 mg/kg, po. Conditions: in vivo. Details: dose 1 mg/kg. Type of data set: ADME, organism-based. A digest of the protocol: (§2)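 Male ICR mice, n = 3. Doses: 0.1 mg/kg i.v. and 1 mg/kg p.o. AUC covers 0–8 h.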
The nature of data set [13]: Oral bioavailability in ICR mouse at 1 mg/kg. Type of data set: ADME, organism-based. Conditions: in vivo. A digest of the protocol: as §2
Data set [14] is described as follows: Metabolic stability in mouse liver microsomes. As to conditions: read-out: Stabilty. Type of data set: ADME, Microsome.
For a further data set, the species on record is Homo sapiens. In words: Selectivity ratio of IC50 for inhibition of recombinant human N-terminal His6-tagged ACC2 expressed in baculovirus infected Sf9 insect cells to IC50 for inhibition of recombinant human N-terminal His6-tagged ACC1 expressed in baculovirus infected Sf9 insect cells.
Another data set deals with Mus musculus. The data set can be described thus: Inhibition of fatty acid synthesis in human HCT-116 cells xenografted BALB/cA Jc1 nu/nu mouse assessed as reduction in malonyl-CoA concentration in tumor at 100 mg/kg, po administered as single dose measured after 2 to 16 hrs by RPLC-MS/MS analysis. As to conditions: time 2-16 hrs. Type of data set: functional, organism-based. A digest of the protocol: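 Female BALB/cA Jcl-nu/nu mice, 6 weeks old, carrying s.c. hind-flank HCT-116 xenografts (cells in HBSS with Matrigel). Mice randomized by tumor volume. Single oral dose of 100 mg/kg in 0.5% methyl cellulose, or vehicle. Tumors collected 2 and 16 h after dosing, snap-frozen and pulverized under liquid N₂. Malonyl-CoA measured by RPLC-MS/MS against a calibration curve with [¹³C₃]-malonyl-CoA as internal standard.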
In general terms: A xenograft is tissue or cells of one species grown in another, often human tumour cells in immunodeficient mice.

The source of these data is ChEMBL document CHEMBL4706693, “Design and synthesis of a monocyclic derivative as a selective ACC1 inhibitor by chemical modification of biphenyl ACC1/2 dual inhibitors” (Bioorg Med Chem, 2021).

≈ marks a conversion by molar mass, not a printed value. Calls of active or inactive are those of the source. The rule behind the calls is not given here. A value given as a limit tells only on which side of the number the result lay.

Usually inhibition stands for the percentage by which the read-out fell short of the control. A word on the IC50: it is the concentration needed to halve the response being measured. The solubility is the concentration that dissolves in the medium under given conditions. The term logD denotes the decadic logarithm of the distribution of all forms, ionised or not, between an organic phase and buffer at a given pH. The low end stands for lower lipophilicity, the high end for higher lipophilicity. By AUC(0-t) is commonly meant exposure summed from dosing to a finite time, without extrapolation to infinity. By bioavailability is commonly meant the share of a dose that reaches the circulation, judged against a reference dose that is usually intravenous. A higher bioavailability goes with much systemic uptake.

For `CCCc1ccc(Oc2ccc(-c3ccc(C(C)NC(C)=O)cc3)cc2)cc1` (centres undefined), the inhibition at Acetyl-CoA carboxylase 2 [1] came to 11%; on Acetyl-CoA carboxylase 1 [2], 38%.

Regarding `CC(=O)NC(C)c1ccc(OCc2ccc(Oc3cccc(OCC4CC4)c3)cc2)cc1` (centres undefined), the values for the IC50 (at Acetyl-CoA carboxylase 1 [3]; on Acetyl-CoA carboxylase 2 [4]; in data set [5]) were 220 nM, more than 10000 nM and 420 nM, respectively.

Turning to `CCCOc1ccc(Oc2ccc(-c3ccc(C(C)NC(C)=O)cc3)cc2)cc1` (centres undefined), the inhibition is 51% on Acetyl-CoA carboxylase 2 [1] and 50% on Acetyl-CoA carboxylase 1 [2].

For the molecule `CC(=O)NC(C)c1ccc(OCc2ccc(Oc3cccc(OCC4CC4)c3)nc2)cc1` (centres undefined), the figures for the IC50 (at Acetyl-CoA carboxylase 1 [3]; on Acetyl-CoA carboxylase 2 [4]; in data set [5]) were 790 nM, more than 10000 nM and 900 nM, respectively.

As to `CC(=O)NC(C)c1ccc(OCc2ccc(Oc3cccc(OCC4CC4)c3)cn2)cc1` (centres undefined), the figures for the IC50 (at Acetyl-CoA carboxylase 1 [3]; on Acetyl-CoA carboxylase 2 [4]; in data set [5]) were 1200 nM, more than 10000 nM and more than 1000 nM, respectively.

For `CCCCOc1cccc(Oc2ccc(-c3ccc(C(C)NC(C)=O)cc3)cc2)c1` (centres undefined), the values for the IC50 on Acetyl-CoA carboxylase 1 [3] and at Acetyl-CoA carboxylase 2 [4] were 120 nM and 210 nM, respectively.

On to `CC(=O)NC(C)c1ccc(Oc2ccc(Oc3cccc(OCC4CC4)c3)cc2)cc1` (centres undefined), for which the IC50 at Acetyl-CoA carboxylase 1 [3] amounted to 39 nM; at Acetyl-CoA carboxylase 2 [4], 20 nM.

As to `CC(=O)NC(C)c1cnc(OCc2c(F)cc(Oc3cccc(OCC4CC4)c3)cc2F)cn1` (centres undefined), the IC50 on Acetyl-CoA carboxylase 1 [3] was 89 nM; on Acetyl-CoA carboxylase 2 [4], more than 10000 nM; in data set [5], 180 nM. In [6], this molecule yielded a solubility of 0.46 µg/mL (≈ 0.98 µM).

`COCCc1ccc(Oc2ccc(-c3ccc(C(C)NC(C)=O)cc3)cc2)cc1` (centres undefined): the inhibition is 6% on Acetyl-CoA carboxylase 2 [1] and 49% at Acetyl-CoA carboxylase 1 [2]. Further, at Acetyl-CoA carboxylase 2 [4], the IC50 was more than 30000 nM.

Take `COCCc1cccc(Oc2ccc(-c3ccc(C(C)NC(C)=O)cc3)cc2)c1` (centres undefined): the IC50 on Acetyl-CoA carboxylase 1 [3] amounted to 130 nM; on Acetyl-CoA carboxylase 2 [4], 98 nM.

`CC(=O)NC(C)c1ccc(OCc2c(F)cc(Oc3cccc(OCC4CC4)c3)cc2F)cc1` (centres undefined): the IC50 on Acetyl-CoA carboxylase 1 [3] was 15 nM; on Acetyl-CoA carboxylase 2 [4] it was more than 10000 nM; in data set [5] it was 9.7 nM. Moreover, the “inhibition (INH)” value is listed as 31.4% at Cytochrome P450 2C8 and -22.7% on Cytochrome P450 2C9. The Papp in data set [7] was 34.6 ×10⁻⁶ cm/s; in data set [9], 11.1 ×10⁻⁶ cm/s. The solubility is less than 0.23 µg/mL in data set [8] and less than 0.21 µg/mL in [6]. The microsomal CLint was found to be 30 µL/min/mg in data set [10] and 36 µL/min/mg in data set [14]. This molecule also showed a logD in data set [11] of 5.01. Also, the AUC(0-t) in data set [12] came to 1580 ng·h/mL. Besides, in data set [13], the bioavailability worked out at 31.1%.

Take `CC(=O)NC(C)c1ccc(OCc2c(F)cc(Oc3cccc(OCC4CC4)c3)cc2F)nn1` (centres undefined): the IC50 on Acetyl-CoA carboxylase 1 [3] was 31 nM; on Acetyl-CoA carboxylase 2 [4] it was more than 10000 nM; in [5], 110 nM. Moreover, the solubility in data set [6] amounted to 2.3 µg/mL (≈ 4.9 µM).

On to `CC(=O)NC(C)c1ccc(OCc2ccc(Oc3cccc(OCC4CC4)c3)cc2F)cc1` (centres undefined), for which the results for the IC50 (at Acetyl-CoA carboxylase 1 [3]; at Acetyl-CoA carboxylase 2 [4]; in [5]) were 69 nM, more than 10000 nM and 63 nM, respectively.

As to `CC(=O)NC(C)c1ccc(-c2ccc(Oc3cccc(OCC4CC4)c3)cc2)cc1` (centres undefined), the IC50 at Acetyl-CoA carboxylase 1 [3] is 60 nM; at Acetyl-CoA carboxylase 2 [4], 150 nM. In addition, the Ratio IC50 in the data set listed under Homo sapiens amounted to 2.5.

For `CC(=O)NC(C)c1ccc(OCc2c(F)cc(Oc3cccc(OCC4CC4)c3)cc2F)nc1` (centres undefined), the IC50 was 17 nM at Acetyl-CoA carboxylase 1 [3], more than 10000 nM on Acetyl-CoA carboxylase 2 [4] and 24 nM in [5]. Further, the “inhibition (INH)” value at Cytochrome P450 2C8 is 32%; against Cytochrome P450 2C9 it was -13.8%. The results for the Papp in [7] and in [9] were 66.2 ×10⁻⁶ cm/s and 68.3 ×10⁻⁶ cm/s, respectively. In addition, the solubility in [8] and in [6] was less than 0.23 µg/mL each time. For the same molecule, the microsomal CLint was 12 µL/min/mg in data set [10] and 17 µL/min/mg in [14]. For the same molecule, in the data set on Mus musculus, the inhibition result is “Active”. Besides, the logD in data set [11] was 4.82. In addition, the AUC(0-t) in [12] worked out at 5350 ng·h/mL. Moreover, in data set [13], the bioavailability is 70.5%.

For the molecule `CC(=O)NC(C)c1ccc(OCc2c(F)cc(Oc3cccc(OCC4CC4)c3)cc2F)cn1` (centres undefined), the IC50 was 38 nM on Acetyl-CoA carboxylase 1 [3], more than 10000 nM on Acetyl-CoA carboxylase 2 [4] and 70 nM in [5]. For the same molecule, the solubility in [6] worked out at 1.5 µg/mL (≈ 3.2 µM).
